Source: PubChem BioAssay
Results filed as inconclusive are left out.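 How the source made its calls, unless noted: active means RAM network inhibition above 8.4% in each of two replicates, 3 SD over the compound average; inconclusive means above 8.4% inhibition in only one replicate; inactive means 8.4% inhibition or less in each replicate.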

What was measured:
[1] = S. cerevisiae growth inhibition in permissive medium (OD615), pilot counter-assay for S. cerevisiae lifespan shortening project, permissive growth control (AID 705;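 active means growth inhibition above 25% in both replicates, a cutoff set 3 SD above the mean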); details: OD615, 24 h, at 10 µM, active compounds read high
Procedure, shortened: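 System: engineered DeaD yeast; Medium: permissive raffinose/galactose medium; Compound dosing: 10 µM single dose, 0.25% DMSO; Incubation: 4 h cell pre-growth, 24 h exposure at 30 °C; Technique: OD at 615 nm; Evaluation: growth inhibition from lowered OD615 after 24 h.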

[2] = S. cerevisiae growth inhibition in restrictive medium, OD615, pilot screen, restrictive growth control, yeast lifespan reduction project (AID 706;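 active means growth inhibition above a set limit, 3 SD over mean compound inhibition, in both replicates, cut at about 43% in these data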;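 further: modified DeaD lifespan yeast strain shifted to restrictive glucose medium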); details: OD615, 48 h, at 10 µM, active compounds read high
Procedure, shortened: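 Material: modified S. cerevisiae; buffer or medium: CSMM-D glucose medium; doses: one concentration, 10 µM final, 0.25% DMSO; incubation: 48 h compound exposure at 30 °C; detection: optical density at 615 nm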

[3] = doxorubicin toxicity protection in MRP-1 cells – H69AR cells, CellTiter-Glo, duplicate, MRP-1 activator project, pilot screen (AID 807;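 active means viability increase at or above a cutoff of the median across tested compounds plus 3 SD, cut at about 8.5% in these data, passing the limit was not always enough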;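 further: compound pretreatment 18-22 h then 72 h combined with doxorubicin; 0% = doxorubicin alone and 100% = vehicle without doxorubicin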); details: H69AR viability with doxorubicin, CellTiter-Glo luminescence; at 10 µM; active compounds read high
[4] = viability of HCT116 without oncogenic beta-catenin – human colon tumor cells, pilot screen (AID 823;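 active means cell viability at or below a set limit in both duplicate runs, the limit being the all-compound median minus 4 SD, cut at about 23% in these data, passing the limit was not always enough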;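 further: 0% = wells killed by 20 µM Hyamine and 100% = untreated DMSO cell wells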); details: HCT116 beta-catenin knockout viability, CellTiter-Glo, 60 h; at 10 µM; active compounds read low
[5] = viability of PTEN-null HCT116 cells – cell-based, HCT116 clonal line, CellTiter-Glo, pilot screen (AID 824;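 active means viability at or below 27.92% in each of two runs, the all-compound median minus 4 SD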;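 further: 0% = 20 µM Hyamine control and 100% = vehicle cell control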); details: HCT116 PTEN-deleted viability, 60 h, at 10 µM, active compounds read low
[6] = RAM pathway blockade in budding yeast – dse1pr::URA3 reporter, 5-FOA selection, pilot screen (AID 869;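 active means inhibition over a set limit, the all-compound mean plus 3 SD, in both replicate runs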;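 further: 0% = DMSO wells with no growth and 100% = 10 µM 1-NA-PP1 with full growth; RAM network block rescues cells from 5-FOA so hits raise OD615 growth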); details: S. cerevisiae dse1pr::URA3 5-FOA growth, OD615, 2 d; at 10 µM; active compounds read high; strain carries analog-sensitive mutant Cbk1 kinase
[7] = RAM signaling pathway blockade in yeast – S. cerevisiae, Pdr1DBD-CYC8 efflux-inhibited sensitized strain, primary screen (AID 1298);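 further: 0% = DMSO untreated cells without growth and 100% = 10 µM 1-NA-PP1 full growth; higher means more yeast growth rescued from 5-FOA killing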; details: S. cerevisiae cbk1-as DSE1-URA3 strain, 5-FOA growth OD615, 2 d; at 50 µM; active compounds read high

O=C(Cn1cc2c(n1)CCCC2)NCCCN1CCN(C2CCCCC2)CC1
inactive: growth inhibition [1] -3.58% | growth inhibition [2] 9.3% | viability increase [3] -0.74% | viability [4] 101% | viability [5] 93.1% | inhibition [6] 1.92% | RAM network inhibition [7] 0.77%

COc1ccc(OCC(=O)N2CCN(C(=O)c3ccccc3)CC2)cc1
inactive: growth inhibition [1] -15.8% | growth inhibition [2] -9.8% | viability increase [3] 1.19% | viability [4] 91.1% | viability [5] 87.2% | inhibition [6] 1.66% | RAM network inhibition [7] 0.47%

Cc1ccc(CNC(=O)c2cc3c(=O)n(C)c4ccccc4c3n2C)o1
inactive: growth inhibition [1] 1.32% | growth inhibition [2] 0.445% | viability increase [3] -4.08% | viability [4] 106% | viability [5] 104% | inhibition [6] 2.61% | RAM network inhibition [7] 4.84%

CCN1C(=O)c2ccccc2S(=O)c2ccc(C(=O)NCc3ccccn3)cc21 (stereo not given)
inactive: growth inhibition [1] -1.77% | growth inhibition [2] -3.51% | viability increase [3] -0.87% | viability [4] 105% | viability [5] 95.7% | inhibition [6] 1.95% | RAM network inhibition [7] -2.39%

CCOC(=O)C1CCN(S(=O)(=O)c2cc(Br)cc3c2N(C(C)=O)C(C)C3)CC1 (stereo not given)
inactive: growth inhibition [1] -11.1% | growth inhibition [2] -29% | viability increase [3] 0.29% | viability [4] 93.4% | viability [5] 93.2% | inhibition [6] 1.19% | RAM network inhibition [7] 11.2%

Cc1cc(-c2nc3ncccc3o2)ccc1NC(=O)CC(C)C
inactive: growth inhibition [1] -3.98% | growth inhibition [2] -5.53% | viability increase [3] -0.17% | viability [4] 108% | viability [5] 90% | inhibition [6] 1.06% | RAM network inhibition [7] 0.92%

O=C1Nc2ccccc2C(O)(C(=O)NC2CC2)N1c1ccc(Cl)c(Cl)c1 (stereo not given)
inactive: growth inhibition [1] -1.51% | growth inhibition [2] -1.06% | viability increase [3] -4.14% | viability [4] 92.5% | viability [5] 95% | inhibition [6] 1.22% | RAM network inhibition [7] 3.99%

CCOC(=O)N1CCN(CC(O)c2ccc3cc[nH]c3c2)CC1 (stereo not given)
inactive: growth inhibition [1] -10.8% | growth inhibition [2] -0.09% | viability increase [3] -3.2% | viability [4] 88.8% | viability [5] 88.4% | inhibition [6] 1.44% | RAM network inhibition [7] 1.94%

c1cn2c(NC3CCCC3)c(-c3ccc(N4CCOCC4)cc3)nc2cn1
inactive: growth inhibition [1] -2.94% | growth inhibition [2] 7.59% | viability increase [3] -4.3% | viability [4] 88.8% | viability [5] 77.8% | inhibition [6] 1.78% | RAM network inhibition [7] 3.25%

Cn1c(=NC(=O)c2ccco2)sc2cccc(F)c21
inactive: growth inhibition [1] -12.6% | growth inhibition [2] -1.11% | viability increase [3] -7.04% | viability [4] 80.9% | viability [5] 78.4% | inhibition [6] 2.1% | RAM network inhibition [7] 6.79%

O=C(c1cnn(-c2ccccc2)c1-n1cccc1)N1CCN(C2CCCCC2)CC1
inactive: growth inhibition [1] -1.61% | growth inhibition [2] 5.93% | viability increase [3] -3.1% | viability [4] 94% | viability [5] 93.4% | inhibition [6] 1.35% | RAM network inhibition [7] 2.87%

CC(C)OCCCNC(=O)c1ccc2c(c1)ncn2C1CCCC1
inactive: growth inhibition [1] -12.5% | growth inhibition [2] -6.74% | viability increase [3] -2.69% | viability [4] 102% | viability [5] 97.5% | inhibition [6] 1.38% | RAM network inhibition [7] 1.62%

Cc1cccc(-n2ncc3c(NC(C)C)ncnc32)c1
inactive: growth inhibition [1] 5.47% | growth inhibition [2] 3.18% | viability increase [3] -0.3% | viability [4] 101% | viability [5] 84.3% | inhibition [6] 0.87% | RAM network inhibition [7] -0.57%

O=S(=O)(NC1=NCCCCC1)c1cccs1
inactive: growth inhibition [1] -0.86% | growth inhibition [2] -16.7% | viability increase [3] -0.2% | viability [4] 100% | viability [5] 98.2% | inhibition [6] 0.765% | RAM network inhibition [7] 5.54%

COCCCNC(=O)c1cc2c(-c3ccc(Cl)cc3)nn(C)c2s1
inactive: growth inhibition [1] -0.14% | growth inhibition [2] 1.75% | viability increase [3] -6.69% | viability [4] 82.9% | viability [5] 84.5% | inhibition [6] 3.08% | RAM network inhibition [7] 3.67%

COc1ccc(N(CC(=O)N2CCc3ccccc3C2)S(=O)(=O)c2c(C)[nH]c(=O)[nH]c2=O)cc1
inactive: growth inhibition [1] -5.04% | growth inhibition [2] -13% | viability increase [3] -1.83% | viability [4] 110% | viability [5] 99.5% | inhibition [6] 2.77% | RAM network inhibition [7] 3.41%

COc1cc(C2C(C(=O)Nc3ccc(F)cc3)=C(C)Nc3nc(CCCO)nn32)cc(OC)c1OC (stereo not given)
inactive: growth inhibition [1] -2.56% | growth inhibition [2] -11.4% | viability increase [3] -1.09% | viability [4] 105% | viability [5] 92.7% | inhibition [6] 2.58% | RAM network inhibition [7] 1.42%

COc1cccc(-n2c(=O)[nH]cc(C(=O)Nc3ccc4c(c3)OCCO4)c2=O)c1
inactive: growth inhibition [1] -8.56% | growth inhibition [2] -1.22% | viability increase [3] -1.26% | viability [4] 105% | viability [5] 101% | inhibition [6] 3.17% | RAM network inhibition [7] 5.22%

Cc1cc(N2C(=O)C3C4c5ccccc5C(c5ccccc54)C3C2=O)no1 (stereo not given)
inactive: growth inhibition [1] -9.23% | growth inhibition [2] -12.7% | viability increase [3] -2.14% | viability [4] 80.2% | viability [5] 90.7% | inhibition [6] 0.02% | RAM network inhibition [7] 5.19%

CCOC(=O)c1sc2nc(NC(=O)c3cccs3)sc2c1C
inactive: growth inhibition [1] 5.51% | growth inhibition [2] -2.37% | viability increase [3] -1.92% | viability [4] 92.5% | viability [5] 87.4% | inhibition [6] -0.28% | RAM network inhibition [7] -0.16%

CCOC(=O)Cc1c(C)nc2c(-c3ccccc3)c[nH]n2c1=O
inactive: growth inhibition [1] -9.38% | growth inhibition [2] -14.3% | viability increase [3] -5.95% | viability [4] 76.8% | viability [5] 76.5% | inhibition [6] 1.96% | RAM network inhibition [7] 10.5%

CCOc1ccc(N=C2NC(=O)C(CC(=O)O)S2)cc1 (stereo not given)
inactive: growth inhibition [1] -5.86% | growth inhibition [2] 3% | viability increase [3] -0.06% | viability [4] 104% | viability [5] 101% | inhibition [6] 2.49% | RAM network inhibition [7] 2.45%

CCSc1nnc2c(n1)OC1(CCCC1)Nc1ccccc1-2
inactive: growth inhibition [1] -13.8% | growth inhibition [2] -3.69% | viability increase [3] -0.51% | viability [4] 97.3% | viability [5] 93.5% | inhibition [6] 1.45% | RAM network inhibition [7] 5.92%

O=C(CN1CCOc2ccccc21)NCc1ccccc1
inactive: growth inhibition [1] -29.7% | growth inhibition [2] 4.34% | viability increase [3] -6.69% | viability [4] 98.2% | viability [5] 86% | inhibition [6] 0.395% | RAM network inhibition [7] 2.11%

COC(=O)c1ccc(OCC(O)CN2CCC(C)CC2)cc1 (stereo not given)
inactive: growth inhibition [1] -2.79% | growth inhibition [2] -3.85% | viability increase [3] -2.26% | viability [4] 92.3% | viability [5] 94.1% | inhibition [6] 0.835% | RAM network inhibition [7] 4.68%

NC(=O)C1CCN(CCCNC2CC(=O)N(Cc3ccc(N4CCCC4=O)cc3)C2=O)CC1 (stereo not given)
inactive: growth inhibition [1] -14.8% | growth inhibition [2] -4.07% | viability increase [3] -0.01% | viability [4] 98.7% | viability [5] 98.7% | inhibition [6] 1.15% | RAM network inhibition [7] 5.68%

O=S(=O)(c1ccc(OCc2nc3ccccc3s2)c(Cl)c1)N1CCOCC1
inactive: growth inhibition [1] -7% | growth inhibition [2] 9.42% | viability increase [3] -0.83% | viability [4] 91.5% | viability [5] 88.6% | inhibition [6] 1.26% | RAM network inhibition [7] -0.57%

COC(=O)CSc1nc(C)cc(Oc2ccccc2)n1
inactive: growth inhibition [1] -8.61% | growth inhibition [2] -5.81% | viability increase [3] -1.76% | viability [4] 104% | viability [5] 95.8% | inhibition [6] 1.48% | RAM network inhibition [7] 4.9%

CC(=O)c1ccc(NC(=O)CSc2nnc(Cc3cccn3C)n2-c2ccc(F)cc2)cc1
inactive: growth inhibition [1] 0.105% | growth inhibition [2] 12.5% | viability increase [3] -2.21% | viability [4] 98% | viability [5] 94.3% | inhibition [6] 0.005% | RAM network inhibition [7] 5.1%

CCCn1c(CN2CCN(C(=O)c3ccco3)CC2)nc2c1c(=O)n(C)c(=O)n2C
inactive: growth inhibition [1] -14.1% | growth inhibition [2] -25.5% | viability increase [3] -1.84% | viability [4] 97% | viability [5] 93.8% | inhibition [6] 0.34% | RAM network inhibition [7] 2.82%

COc1ccc(S(=O)(=O)Cc2ccc(C(=O)NC3CC3)o2)cc1
inactive: growth inhibition [1] 1.37% | growth inhibition [2] -4.7% | viability increase [3] -3.02% | viability [4] 75.5% | viability [5] 87.9% | inhibition [6] 0.85% | RAM network inhibition [7] 2.57%

Cc1cc2nc(SCCN3CCCC3)[nH]c2cc1C
inactive: growth inhibition [1] 7.63% | growth inhibition [2] -8.07% | viability increase [3] -4.4% | viability [4] 83.1% | viability [5] 89.1% | inhibition [6] 3.22% | RAM network inhibition [7] -0.81%

OCCCc1nc2n(n1)C(c1ccccc1)C=C(c1ccccc1)N2 (stereo not given)
inactive: growth inhibition [1] -7.07% | growth inhibition [2] 1.69% | viability increase [3] -2.67% | viability [4] 97.1% | viability [5] 89.1% | inhibition [6] 0.59% | RAM network inhibition [7] 0.53%

CCOc1ccc(Cc2nnc(SCC(=O)c3ccc(OC)cc3)o2)cc1
inactive: growth inhibition [1] 1.71% | growth inhibition [2] 25.5% | viability increase [3] 0.28% | viability [4] 54.3% | viability [5] 70.3% | inhibition [6] 1.66% | RAM network inhibition [7] 11.3%

Cc1ccc(F)c(NC=C2C(=O)OC(C)(C)OC2=O)c1
inactive: growth inhibition [1] -10.2% | growth inhibition [2] -7.67% | viability increase [3] 0.97% | viability [4] 87.9% | viability [5] 92.8% | inhibition [6] 2.53% | RAM network inhibition [7] 2.44%
